Test results: ChEMBL document CHEMBL2321795, “Solubility-driven optimization of (pyridin-3-yl) benzoxazinyl-oxazolidinones leading to a promising antibacterial agent” (J Med Chem, 2013)
In brackets after ≈: the same amount, converted by molar mass.

Key:
Type in all cases: functional
Staphylococcus aureus [1] = assay: Antibacterial activity against methicillin-resistant Staphylococcus aureus after 16 hrs by NCCLS agar dilution method
Method in brief: (§1)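 Agar dilution MIC. Stocks were 320 μg/mL in 50% aqueous DMSO, 2-fold serially diluted in sterile water, then diluted 10-fold into Mueller–Hinton agar to give 16–0.03125 μg/mL final. Organisms were grown in MH broth at 35 °C for 8 h and adjusted to 0.5 McFarland. They were spotted onto drug-containing plates with a multipoint inoculator and incubated at 35 °C for 16 h. Linezolid was the positive control.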

Enterococcus faecalis = assay: Antibacterial activity against Enterococcus faecalis after 16 hrs by NCCLS agar dilution method
Method in brief: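 Agar dilution MIC per NCCLS, 6 E. faecalis strains. Stock was 320 μg/mL in 50% water/DMSO, serially 2-fold diluted in sterile water, then 10-fold into Mueller–Hinton agar to give 16–0.03125 μg/mL final. Inocula came from MH broth cultures grown 8 h at 35 °C, adjusted to 0.5 McFarland and spotted by multipoint inoculator. Plates were read after 16 h at 35 °C.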

Staphylococcus aureus [2] = assay: Antibacterial activity against methicillin-sensitive Staphylococcus aureus after 16 hrs by NCCLS agar dilution method; method in brief: as §1
Streptococcus pneumoniae = assay: Antibacterial activity against penicillin-resistant Streptococcus pneumoniae after 16 hrs by NCCLS agar dilution method; method in brief: as §1
[3] = tested on: Staphylococcus epidermidis; assay: Antibacterial activity against methicillin-resistant Staphylococcus epidermidis after 16 hrs by NCCLS agar dilution method; method in brief: as §1
[4] = tested on: Staphylococcus epidermidis; assay: Antibacterial activity against methicillin-sensitive Staphylococcus epidermidis after 16 hrs by NCCLS agar dilution method; method in brief: as §1

| Structure (SMILES) | MIC (Staphylococcus aureus [1]) [µg/mL] | MIC (Enterococcus faecalis) [µg/mL] | MIC (Staphylococcus aureus [2]) [µg/mL] | MIC (Streptococcus pneumoniae) [µg/mL] | MIC [3] [µg/mL] | MIC [4] [µg/mL] |
| --- | --- | --- | --- | --- | --- | --- |
| CC(=O)N1CCN(c2ccc(-c3ccc4c(c3)OC[C@H]3[C@H](CO)OC(=O)N43)cn2)C1=O | 4 (≈ 9.42 µM) | 4 (≈ 9.42 µM) | 8 (≈ 18.8 µM) | 8 (≈ 18.8 µM) | 8 (≈ 18.8 µM) | 4 (≈ 9.42 µM) |
| CN1CCC(Oc2ccc(-c3ccc4c(c3)OC[C@H]3[C@H](CO)OC(=O)N43)cn2)CC1 | 4 (≈ 9.72 µM) | > 32 | 4 (≈ 9.72 µM) | 16 (≈ 38.9 µM) | 8 (≈ 19.4 µM) | 4 (≈ 9.72 µM) |
| O=C1O[C@H](CO)CN1c1ccc(-c2ccc3c(c2)OC[C@H]2[C@H](CO)OC(=O)N32)cn1 | 0.5 (≈ 1.21 µM) | 0.5 (≈ 1.21 µM) | 0.5 (≈ 1.21 µM) | 0.5 (≈ 1.21 µM) | 0.5 (≈ 1.21 µM) | 0.5 (≈ 1.21 µM) |
| CN1C[C@H](c2ccc(-c3ccc4c(c3)OC[C@H]3[C@H](CO)OC(=O)N43)cn2)OC1=O | 1 (≈ 2.52 µM) | 2 (≈ 5.03 µM) | 1 (≈ 2.52 µM) | 2 (≈ 5.03 µM) | 1 (≈ 2.52 µM) | 0.5 (≈ 1.26 µM) |
| CN1CCN(c2ccc(-c3ccc4c(c3)OC[C@H]3[C@H](CO)OC(=O)N43)cn2)C1=O | 2 (≈ 5.05 µM) | 8 (≈ 20.2 µM) | 2 (≈ 5.05 µM) | 4 (≈ 10.1 µM) | 4 (≈ 10.1 µM) | 2 (≈ 5.05 µM) |
| O=C1O[C@@H](CO)[C@@H]2COc3cc(-c4ccc(N5CCC(O)CC5)nc4)ccc3N12 | 2 (≈ 5.03 µM) | > 32 | 2 (≈ 5.03 µM) | 2 (≈ 5.03 µM) | 2 (≈ 5.03 µM) | 4 (≈ 10.1 µM) |
| O=C1O[C@@H](CO)[C@@H]2COc3cc(-c4ccc(C(F)(F)F)nc4)ccc3N12 | – | > 16 | > 16 | > 16 | – | > 16 |
| NCC1CN(c2ccc(-c3ccc4c(c3)OC[C@H]3[C@H](CO)OC(=O)N43)cn2)C(=O)O1 (some centres undefined) | 1 (≈ 2.42 µM) | 1 (≈ 2.42 µM) | 1 (≈ 2.42 µM) | 2 (≈ 4.85 µM) | 2 (≈ 4.85 µM) | 0.5 (≈ 1.21 µM) |
| CC(O)c1ccc(-c2ccc3c(c2)OC[C@H]2[C@H](CO)OC(=O)N32)cn1 (some centres undefined) | 1 (≈ 2.92 µM) | 2 (≈ 5.84 µM) | 1 (≈ 2.92 µM) | 2 (≈ 5.84 µM) | 1 (≈ 2.92 µM) | 1 (≈ 2.92 µM) |
| N#Cc1ccc(-c2ccc3c(c2)OC[C@H]2[C@H](CN)OC(=O)N32)cn1 | – | > 16 | > 16 | > 16 | – | > 16 |
| C[C@@H](O)C(O)c1ccc(-c2ccc3c(c2)OC[C@H]2[C@H](CO)OC(=O)N32)cn1 (some centres undefined) | 2 (≈ 5.37 µM) | 4 (≈ 10.7 µM) | 2 (≈ 5.37 µM) | 2 (≈ 5.37 µM) | 1 (≈ 2.69 µM) | 1 (≈ 2.69 µM) |
| CCN1CCN(c2ccc(-c3ccc4c(c3)OC[C@H]3[C@H](CO)OC(=O)N43)cn2)CC1 | 4 (≈ 9.74 µM) | 4 (≈ 9.74 µM) | 4 (≈ 9.74 µM) | 8 (≈ 19.5 µM) | 4 (≈ 9.74 µM) | 2 (≈ 4.87 µM) |
| Cc1cc(C#N)ncc1-c1ccc2c(c1)OC[C@H]1[C@H](CO)OC(=O)N21 | 0.25 (≈ 0.741 µM) | 4 (≈ 11.9 µM) | 0.25 (≈ 0.741 µM) | 1 (≈ 2.96 µM) | 0.25 (≈ 0.741 µM) | 0.25 (≈ 0.741 µM) |
| O=C1O[C@@H](CO)[C@@H]2COc3cc(-c4ccc(C5(O)CCCC5)nc4)ccc3N12 | 1 (≈ 2.61 µM) | 2 (≈ 5.23 µM) | 2 (≈ 5.23 µM) | 2 (≈ 5.23 µM) | 1 (≈ 2.61 µM) | 1 (≈ 2.61 µM) |
| NC1(c2ccc(-c3ccc4c(c3)OC[C@H]3[C@H](CO)OC(=O)N43)cn2)CC1 | 1 (≈ 2.83 µM) | 2 (≈ 5.66 µM) | 2 (≈ 5.66 µM) | 1 (≈ 2.83 µM) | 1 (≈ 2.83 µM) | 1 (≈ 2.83 µM) |
| CN1CCN(c2ccc(-c3ccc4c(c3)OC[C@H]3[C@H](CO)OC(=O)N43)cn2)CC1 | 4 (≈ 10.1 µM) | 2 (≈ 5.04 µM) | 2 (≈ 5.04 µM) | 4 (≈ 10.1 µM) | 4 (≈ 10.1 µM) | 2 (≈ 5.04 µM) |
| CC(C)N1CCN(c2ccc(-c3ccc4c(c3)OC[C@H]3[C@H](CO)OC(=O)N43)cn2)C1=O | 2 (≈ 4.71 µM) | 8 (≈ 18.8 µM) | 4 (≈ 9.42 µM) | 4 (≈ 9.42 µM) | 4 (≈ 9.42 µM) | 2 (≈ 4.71 µM) |
| O=C1O[C@@H](CO)[C@@H]2COc3cc(-c4ccc(Cn5cnnn5)nc4)ccc3N12 | 2 (≈ 5.26 µM) | 4 (≈ 10.5 µM) | 2 (≈ 5.26 µM) | 4 (≈ 10.5 µM) | 1 (≈ 2.63 µM) | 1 (≈ 2.63 µM) |
